BB579 growth dn = growth inhibitors of yeast BB579 in restrictive medium, primary screen, yeast lifespan-shortening project, S. cerevisiae; inhibition, % at 10 µM; OD615, 48 h; 0.51% of 140,000 active; AID 804, 2007;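 active means inhibition above a set limit, 3 SD over the mean compound inhibition, cut at about 44% in these data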
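System: Saccharomyces cerevisiae DeaD strain BB579, replicative lifespan model yeast. Buffer or medium: restrictive glucose-based CSMM-D medium. Doses: one dose, 10 µM compound with 0.25% DMSO. Timing: 4 h preincubation and 48 h exposure at 30 °C. Detection: turbidity as optical density at 615 nm. Benchmarks: amphotericin B 10 µg/mL, positive.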
Phagocytosis inh = inhibitors of macrophage phagocytosis, primary screen, imaging, J774A.1 cells, IgG beads; J774A.1 macrophage IgG-bead phagocytosis; inhibition, % at 5 µM; 0.07% of 110,000 active; AID 1029, 2008;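 active means inhibition above the mean of the plate negative controls plus 5 SD, cut at about 13% in these data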;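 further: phagocytic index as fraction of beads internalized from green versus red external bead signal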
RAM inhibit = inhibitors of the yeast RAM network, primary screen, dse1pr::URA3 reporter, 5-FOA selection | inhibition, % at 50 µM | S. cerevisiae dse1pr::URA3 reporter, 5-FOA growth OD615, 2 d; analog-sensitive cbk1-as2 kinase mutant strain | 1.8% of 190,000 active;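 active means inhibition above a set limit, 3 SD over mean compound inhibition, cut at about 8.4% in these data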;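 further: inhibition rescues growth on 5-FOA so higher OD means more RAM inhibition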
Yeast lifespan up = compounds extending yeast replicative lifespan, primary screen, S. cerevisiae, OD615; 0.68% of 130,000 active; S. cerevisiae growth with nicotinamide; deaD strain in restrictive glucose medium; AID 775, 2007; inhibition of the nicotinamide effect, % at 10 µM;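 active means inhibition above a set limit, placed 3 SD over the median of all compounds, cut at about 26% in these data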
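Test system: DeaD-strain S. cerevisiae / Buffer or medium: restrictive glucose medium / Also added: nicotinamide 1.5 mM / Doses: one concentration, 10 µM, DMSO 0.25% / Schedule: 48 h at 30 °C / Signal: OD615 measurement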
Measles CPE = compounds protecting cells from measles virus cytopathic effect, primary screen, measles RdRp inhibitor project, single point, MLSMR library, absorbance; Measles virus-infected cells, CPE protection; protection (pct of control), % at 4 µM; 1.5% of 140,000 active; AID 841, 2007; in the data active means protection mostly above about 24%, no sharp cut-off; inactive means mostly below about 26%
RAM 5-FOA = 5-FOA growth of efflux-deficient control yeast, dose response, counter-screen for RAM network inhibitor project, S. cerevisiae, OD615; S. cerevisiae efflux-deficient reporter strain, 5-FOA growth OD615, 2 days; 1,200 tested, under 10 active; max inhibition, %; shares compounds with RAM inhibit; call rule not given here
Large screens that a line does not name were inactive (follow-up assays come after a bar, where shown). Shown are actives, neighbours in structure and some others; about 3.6% of the full set was active somewhere.

COc1ccc(N2C(=O)NC(=O)/C(=C\c3ccc([N+](=O)[O-])s3)C2=O)cc1	none (no result: BB579 growth dn, Phagocytosis inh, Yeast lifespan up, Measles CPE)
COc1ccc(N2C(=O)/C(=C/C=C/c3ccccc3[N+](=O)[O-])C(=O)NC2=S)cc1	RAM inhibit 17 (no result: BB579 growth dn, Phagocytosis inh, Yeast lifespan up, Measles CPE) | RAM 5-FOA inactive
Cc1ccc2nc(C)n(-c3ccc(F)cc3)c(=O)c2c1	none (no result: BB579 growth dn, Phagocytosis inh, Yeast lifespan up, Measles CPE)
FC(F)(F)c1nc(N2CCN(c3ccccc3)CC2)nc2c1CCCCC2	RAM inhibit 14 | RAM 5-FOA inactive
Cc1ccc(Cn2cc(C=O)c(-c3ccc(C)cc3)n2)cc1	RAM inhibit 16 | RAM 5-FOA inactive
Cc1ccsc1C(=O)C1CCCN(Cc2cnc(N3CCCC3)s2)C1 (configuration not stated)	none (no result: BB579 growth dn, Phagocytosis inh, Yeast lifespan up, Measles CPE)
